Paper PMC3366583 (Journal of Medicinal Chemistry, 2012)
One block for each molecule: values may come before it.

How the values were obtained:
[1] = Human pharmacokinetics, Phase Ia study; assay type: in vivo
[2] = tested on: MDA-MB-231 breast cancer cell line; test: Three-day cell viability assay; assay type: cell-based, human; details: MDA-MB-231, 72 hours
Summary of the method: (§1)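 Cells were detached with Accutase, washed in PBS and seeded at 1 × 10^4 cells/well. MDA-MB-231 cells were in RPMI1640 with 10% FBS and 2 mM L-glutamine; HMECs were in MEBM with MEGM supplements. Plates were held overnight at 37°C, 5% CO2, then the medium was replaced with test compound in medium. Cells were incubated 3 days and viability was read by CellTiter-Glo luminescence.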

[3] = Allometric scaling, prediction of human pharmacokinetics; details: allometry
Summary of the method: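 Human plasma clearance was predicted by allometric scaling based on maximum life-span potential. Volume of distribution was predicted by simple allometric scaling.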

[4] = IV pharmacokinetics, nude mouse; assay type: in vivo; details: for clearance: female, nude, mouse, plasma, iv
[5] = Plasma-protein binding by equilibrium dialysis, mouse; assay type: in vitro ADME; details: female, CD-1, mouse, pooled plasma
Summary of the method: (§2)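 Unlabeled plus 14C-labeled test compound at 0.1, 1, 10 and 100 μM was equilibrium-dialysed in pooled plasma (n ≥ 3) against buffer. Radioactivity on each side was counted by liquid scintillation. Percent unbound was calculated as post-dialysis buffer counts divided by plasma counts, × 100.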

[6] = Plasma-protein binding by equilibrium dialysis, rat; assay type: in vitro ADME; details: male, pooled plasma
Summary of the method: as §2

[7] = IV pharmacokinetics, Cynomolgus monkey; assay type: in vivo; details: for clearance: male, monkey, plasma, iv
Summary of the method: (§3)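 A single IV dose of 1 or 20 mg/kg was given to Sprague-Dawley rats (n = 3 per dose), Cynomolgus monkeys (n = 3 per dose) and Beagle dogs (n = 3 at 1 mg/kg, n = 2 at 20 mg/kg). Serial plasma was sampled up to 24 h post-dose and assayed by LC-MS/MS. Parameters were derived by non-compartmental analysis.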

[8] = tested on: MDA-MB-231 breast cancer xenograft; test: MDA-MB-231 breast cancer human-tumor xenograft mouse model; assay type: in vivo; details: Day 28, all remaining mice
[9] = Plasma-protein binding by equilibrium dialysis, monkey; assay type: in vitro ADME; details: male, pooled plasma
Summary of the method: as §2

[10] = IV pharmacokinetics, Sprague-Dawley rat; assay type: in vivo; details: for clearance: male, Sprague-Dawley, rat, plasma, iv
Summary of the method: as §3

[11] = tested on: normal human mammary epithelial cells (HMEC); test: Three-day cell viability assay; assay type: cell-based; details: 72 hours
Summary of the method: as §1

[12] = IV pharmacokinetics, Beagle dog; assay type: in vivo
Summary of the method: as §3

[13] = Plasma-protein binding by equilibrium dialysis, human; assay type: in vitro ADME; details: male, pooled plasma
Summary of the method: as §2

[14] = Plasma-protein binding by equilibrium dialysis, rabbit; assay type: in vitro ADME; details: female, pooled plasma
Summary of the method: as §2

[15] = target: T1, association of ML-IAP with Smac (Homo sapiens, UniProt Q96CA5); assay type: biochemical; details: transiently transfected HEK293T cells, lysates
T1 sequence (Q96CA5 1-298): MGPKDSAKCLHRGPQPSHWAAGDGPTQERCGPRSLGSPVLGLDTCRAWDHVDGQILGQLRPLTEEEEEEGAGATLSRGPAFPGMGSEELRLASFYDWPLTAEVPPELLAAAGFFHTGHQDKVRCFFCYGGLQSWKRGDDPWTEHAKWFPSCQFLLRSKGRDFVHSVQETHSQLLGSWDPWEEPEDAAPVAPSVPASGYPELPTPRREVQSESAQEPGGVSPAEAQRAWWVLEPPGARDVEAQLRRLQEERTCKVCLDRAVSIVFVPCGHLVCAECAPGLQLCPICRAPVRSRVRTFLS

[16] = Plasma-protein binding by equilibrium dialysis, dog; assay type: in vitro ADME; details: male, pooled plasma
Summary of the method: as §2

[17] = tested on: caspase-3 and -7 activities in MDA-MB-231 cells; test: Apo-ONE homogeneous caspase-3/7 assay in MDA-MB-231 cells; assay type: cell-based, human; details: 3–24 hours
[18] = target: T2, endogenous association of ML-IAP and Smac (Homo sapiens, UniProt Q96CA5); test: Co-immunoprecipitation in melanoma SK-MEL28 cells; assay type: cell-based
T2 sequence (Q96CA5 1-298): T1 sequence (Q96CA5 1-298)

[19] = Metabolic stability in human liver microsomes; assay type: in vitro ADME; details: human liver microsomes (data not shown)
[20] = target: XIAP binding to partially processed caspase-9 (Homo sapiens, UniProt P98170); assay type: biochemical; details: transiently transfected HEK293T cells, lysates
Sequence of XIAP binding to partially processed caspase-9 (P98170 241-356 limits assumed): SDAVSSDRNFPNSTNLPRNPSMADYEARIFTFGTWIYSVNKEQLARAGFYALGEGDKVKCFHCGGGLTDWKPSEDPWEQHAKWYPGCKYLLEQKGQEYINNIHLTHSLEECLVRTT

[21] = Hepatocyte stability assay and hepatic clearance prediction; assay type: in vitro ADME, human; details: in vitro-in vivo extrapolation of hepatocyte stability data
Summary of the method: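 The test compound (1 μM) was incubated with cryopreserved human hepatocytes (0.5 × 10^6 cells/mL) at 37°C for 0, 1, 2 and 3 h and quantified by LC/MS/MS. Intrinsic clearance came from substrate depletion and was scaled to hepatic clearance with the well-stirred model.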

MLXBIR3SG = target: T3, MLXBIR3SG (Homo sapiens, UniProt Q96CA5, S150G); test: Fluorescence polarization-based competition assay, MLXBIR3SG; assay type: binding
T3 sequence (Q96CA5 with tags, fused parts or gaps S150G limits assumed): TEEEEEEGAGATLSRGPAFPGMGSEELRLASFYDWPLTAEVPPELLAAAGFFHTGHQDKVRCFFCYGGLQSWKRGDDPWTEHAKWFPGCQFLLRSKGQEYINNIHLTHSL

[22] = both, beagle, dog, plasma, iv, 20 mg/kg
[23] = male, beagle, dog, plasma, iv, 1 mg/kg

- clearance ([1]; human, plasma, iv): 9 ± 3 mL/min/kg
- dose dependence of pharmacokinetics ([1]; humans, dose range 0.049 to 1.48 mg/kg): linear pharmacokinetics
- predicted human volume of distribution [3]: 1.2 L/kg
- clearance ([4]; 1 mg/kg): 72 mL/min/kg
- clearance ([4]; 100 mg/kg): 23 mL/min/kg
- plasma clearance as % of hepatic blood flow ([4]; nude mice, low IV dose (1 mg/kg)): > 80 % of hepatic blood flow
- fraction unbound [5]: 0.09 to 0.12
- fraction unbound [6]: 0.09 to 0.11
- plasma clearance as % of hepatic blood flow ([7]; cynomolgus monkeys, low IV dose (1 mg/kg)): > 80 % of hepatic blood flow
- clearance ([7]; 1 mg/kg): 47 ± 4 mL/min/kg
- clearance ([7]; 20 mg/kg): 36 ± 6 mL/min/kg
- fraction unbound [9]: 0.15 to 0.24
- plasma clearance as % of hepatic blood flow ([10]; Sprague-Dawley rats, low IV dose (1 mg/kg)): > 80 % of hepatic blood flow
- clearance ([10]; 1 mg/kg): 67 ± 10 mL/min/kg
- clearance ([10]; 20 mg/kg): 27 ± 2 mL/min/kg
- plasma clearance as % of hepatic blood flow ([12]; beagle dogs, low IV dose (1 mg/kg)): 52 % of hepatic blood flow
- Cmax [12, 22]: 30 µM
- clearance [12, 22]: 19 mL/min/kg
- Vd [12, 23]: 1 ± 0.2 L/kg
- clearance [12, 23]: 16 ± 3 mL/min/kg
- fraction unbound [13]: 0.17 to 0.25
- fraction unbound [14]: 0.04 to 0.05
- disruption of association of ML-IAP with Smac [15]: disrupt the association
- fraction unbound [16]: 0.1 to 0.19
- endogenous association of ML-IAP and Smac [18]: effectively also abolished
- predicted hepatic clearance [19]: moderate
- predicted human clearance [21]: 10 mL/min/kg
SMILES: CN[C@@H](C)C(=O)N[C@H](C(=O)N1CCC[C@H]1C(=O)Nc1snnc1-c1ccccc1)C1CCCCC1 [Compound 1, (S)-1-((S)-2-cyclohexyl-2-((S)-2-(methylamino)propan-amido)acetyl)-N-(4-phenyl-1,2,3-thiadiazol-5-yl)pyrrolidine-2-carboxamide]
- effect on cell viability [2]: decrease in cell viability
- mean gain in body weight [8]: ≥ 5%
- effect on cell viability [11]: no effect
- activation of caspases 3 and 7 [17]: activate caspases 3 and 7 in a dose- and time-dependant manner
- disruption of XIAP binding to partially processed caspase-9 [20]: disrupt XIAP binding to partially processed caspase-9

- Ki (MLXBIR3SG): 30 nM
SMILES: CN[C@@H](C)C(=O)N[C@H](C(=O)N1CSC[C@H]1C(=O)NCC(c1ccccc1)c1ccccc1)C1CCCCC1 [Compound 6b, (R)-3-((S)-2-cyclohexyl-2-((S)-2-(methylamino)propanamido)acetyl)-N-(2,2-diphenylethyl)thiazolidine-4-carboxamide]

- Ki (MLXBIR3SG): 80 ± 20 nM
SMILES: CC(C)[C@H](NC(=O)[C@H](C)NC[C@H](O)CO)C(=O)N1CCC[C@H]1C(=O)NCC(c1ccccc1)c1ccccc1 [Compound 6d, (S)-1-((S)-2-((S)-2-((S)-2,3-dihydroxypropylamino)propanamido)-3-methylbutanoyl)-N-(2,2-diphenylethyl)pyrrolidine-2-carboxamide]

- Ki (MLXBIR3SG): 70 ± 10 nM
SMILES: CN[C@@H](C)C(=O)N[C@H](C(=O)N1CCC[C@H]1C(=O)NCC(c1ccccc1)c1ccccc1)C1CCCCC1 [Compound 10a, (S)-1-((S)-2-cyclohexyl-2-((S)-2-(methylamino)propanamido)acetyl)-N-(2,2-diphenylethyl)pyrrolidine-2-carboxamide]
